Experimental findings from ChEMBL document CHEMBL4339190, “2,6-Disubstituted imidazo[2,1-b][1,3,4]thiadiazole derivatives as potent staphylococcal biofilm inhibitors” (Eur J Med Chem, 2019) are described below.

For data set [1], the system named is Staphylococcus epidermidis. The data set is described as follows: Antibiofilm activity against Staphylococcus epidermidis ATCC 12228 incubated for 24 hrs by crystal violet-staining based assay. The class given is functional. The essentials: (§1)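 Biofilm prevention: 0.5 McFarland inoculum (2.5 µL) in 100 µL TSB with 2% w/v glucose, compound present from the start over 100–0.1 µg/mL, 37 °C 24 h. Washed with PBS, stained 0.1% w/v crystal violet 30 min, eluted with 33% v/v acetic acid, read at 570 nm. BIC50 (50% inhibition versus untreated control) derived by linear regression; triplicate, repeated at least twice.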

Data set [2] concerns Staphylococcus aureus. The data set is described as follows: Antibiofilm activity against Staphylococcus aureus ATCC 25923 incubated for 24 hrs by crystal violet-staining based assay. The class given is functional. The procedure, abridged: as §1
Data set [3] deals with Staphylococcus aureus. The data set is described as follows: Antimicrobial activity against Staphylococcus aureus ATCC 6538 assessed as growth inhibition of planktonic forms incubated for 24 hrs. The class given is organism-based. As to conditions: in vitro. The essentials:
(§2)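 Broth microdilution in tryptic soy broth. Two-fold series 100 to 0.75 μg/mL made from a 1 mg/mL stock in 0.9% NaCl. Inoculum ~10⁶ cfu/mL taken from a 24 h culture, 37 °C 24 h.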

Data set [4] deals with Escherichia coli. The data set is described as follows: Antimicrobial activity against Escherichia coli ATCC 25922 assessed as growth inhibition of planktonic forms incubated for 24 hrs. In kind it is organism-based. As to conditions: in vitro. The essentials:
as §2

Data set [5] deals with Staphylococcus epidermidis. The data set is described as follows: Antimicrobial activity against Staphylococcus epidermidis ATCC 12228 assessed as growth inhibition of planktonic forms incubated for 24 hrs. In kind it is organism-based. The note with it: in vitro. The essentials:
as §2

Data set [6] has as its system Staphylococcus aureus. The data set is described as follows: Antimicrobial activity against Staphylococcus aureus ATCC 25923 assessed as growth inhibition of planktonic forms incubated for 24 hrs. The class given is organism-based. As to conditions: in vitro. The essentials: as §2
Data set [7] has as its system Pseudomonas aeruginosa. The data set is described as follows: Antibiofilm activity against Pseudomonas aeruginosa ATCC 15442 incubated for 24 hrs by crystal violet-staining based assay. In kind it is functional. The essentials: as §1
The test system of data set [8] is Escherichia coli. The data set is described as follows: Antibiofilm activity against Escherichia coli ATCC 25922 assessed as inhibition of biofilm formation at 100 ug/ml incubated for 24 hrs by crystal violet-staining based assay. In kind it is functional. As to conditions: ATCC 25922, 24 h.
Data set [9] relates to Staphylococcus aureus. The data set is described as follows: Antibiofilm activity against Staphylococcus aureus ATCC 6538 incubated for 24 hrs by crystal violet-staining based assay. In kind it is functional. The procedure, abridged: as §1
Data set [10] deals with Pseudomonas aeruginosa. The data set is described as follows: Antimicrobial activity against Pseudomonas aeruginosa ATCC 15442 assessed as growth inhibition of planktonic forms incubated for 24 hrs. In kind it is organism-based. As to conditions: in vitro. The procedure, abridged: as §2
Data set [11] concerns Pseudomonas aeruginosa. The data set is described as follows: Antibiofilm activity against Pseudomonas aeruginosa ATCC 15442 assessed as inhibition of biofilm formation at 100 ug/ml incubated for 24 hrs by crystal violet-staining based assay. In kind it is functional. The note with it: ATCC 15442, 24 h.

Regarding `O=[N+]([O-])c1ccc(-c2cn3nc(-c4c[nH]c5ccc(Br)cc45)sc3n2)cc1`, the MBIC50 in data set [1] turned out to be 19.1 µM; with Staphylococcus aureus [2], 23.9 µM; in the data set on Pseudomonas aeruginosa [7], 43.3 µM; with Staphylococcus aureus [9] it was 27 µM. Also, the inhibition entry (in [1]; with Staphylococcus aureus [2]; in the data set on Pseudomonas aeruginosa [7]; in the data set on Staphylococcus aureus [9]) was “Dose-dependent effect” in each case. Besides, the MIC (in the data set with Staphylococcus aureus [3]; in the data set with Escherichia coli [4]; in data set [5]; with Staphylococcus aureus [6]; in the data set with Pseudomonas aeruginosa [10]) was greater than 100 µg/mL each time. Besides, the inhibition at 100 µg/mL in the data set on Escherichia coli [8] is less than 15%.
Turning to `Br.Fc1ccc(-c2cn3nc(-c4c[nH]c5ccccc45)sc3n2)cc1`, the MBIC50 is 30.8 µM in [1], 15.6 µM in the data set with Staphylococcus aureus [2], 47.4 µM with Pseudomonas aeruginosa [7] and 13.4 µM with Staphylococcus aureus [9]. The inhibition entry (in data set [1]; in the data set on Staphylococcus aureus [2]; in the data set on Pseudomonas aeruginosa [7]; with Staphylococcus aureus [9]) was “Dose-dependent effect” each time. The MIC (in the data set with Staphylococcus aureus [3]; in the data set with Escherichia coli [4]; in data set [5]; in the data set on Staphylococcus aureus [6]; in the data set on Pseudomonas aeruginosa [10]) was greater than 100 µg/mL throughout. Further, the inhibition at 100 µg/mL with Escherichia coli [8] was less than 15%.
On to `Br.O=[N+]([O-])c1ccc(-c2cn3nc(-c4c[nH]c5ccc(Cl)cc45)sc3n2)cc1`, for which the MBIC50 was determined as 28.5 µM in data set [1], 55.3 µM with Staphylococcus aureus [2] and 35.8 µM in the data set with Staphylococcus aureus [9]. Besides, the inhibition result (in data set [1]; with Staphylococcus aureus [2]; in the data set on Staphylococcus aureus [9]) was “Dose-dependent effect” each time. For the same compound, the MIC (with Staphylococcus aureus [3]; in the data set on Escherichia coli [4]; in data set [5]; in the data set with Staphylococcus aureus [6]; in the data set on Pseudomonas aeruginosa [10]) was greater than 100 µg/mL each time. For the same compound, the inhibition at 100 µg/mL with Pseudomonas aeruginosa [11] and in the data set with Escherichia coli [8] was less than 15% in each case.
Regarding `Br.Cn1cc(-c2nn3cc(-c4ccccc4)nc3s2)c2ccccc21`, the MBIC50 in data set [1] came to 47.9 µM; in the data set with Staphylococcus aureus [2], 23 µM; in the data set with Staphylococcus aureus [9] it was 18.9 µM. Besides, the inhibition result (in data set [1]; in the data set with Staphylococcus aureus [2]; in the data set on Staphylococcus aureus [9]) was “Dose-dependent effect” each time. The MIC (in the data set on Staphylococcus aureus [3]; in the data set with Escherichia coli [4]; in [5]; with Staphylococcus aureus [6]; in the data set with Pseudomonas aeruginosa [10]) was greater than 100 µg/mL each time. Further, the inhibition at 100 µg/mL in the data set with Pseudomonas aeruginosa [11] and in the data set on Escherichia coli [8] was less than 15% in each case.
As to `Br.COc1ccc(OC)c(-c2cn3nc(-c4cn(C)c5ccc(Br)cc45)sc3n2)c1`, the MBIC50 in [1] came to 52.3 µM; in the data set on Staphylococcus aureus [2], 90.8 µM; in the data set with Pseudomonas aeruginosa [7], 28.5 µM; in the data set on Staphylococcus aureus [9], 8.9 µM. The inhibition entry (in [1]; in the data set with Staphylococcus aureus [2]; in the data set on Pseudomonas aeruginosa [7]; in the data set with Staphylococcus aureus [9]) was “Dose-dependent effect” in each case. Also, the MIC (in the data set on Staphylococcus aureus [3]; in the data set on Escherichia coli [4]; in [5]; with Staphylococcus aureus [6]; in the data set with Pseudomonas aeruginosa [10]) was greater than 100 µg/mL in each case. For the same compound, in the data set with Escherichia coli [8], the inhibition at 100 µg/mL was less than 15%.
With `FC(F)(F)c1ccc(-c2cn3nc(-c4c[nH]c5ccc(Cl)cc45)sc3n2)cc1`, the MBIC50 in data set [1] stood at 24.5 µM; with Staphylococcus aureus [2], 9.7 µM; in the data set on Staphylococcus aureus [9], 12.6 µM. Besides, the inhibition result (in data set [1]; with Staphylococcus aureus [2]; with Staphylococcus aureus [9]) was “Dose-dependent effect” throughout. Further, the MIC (in the data set with Staphylococcus aureus [3]; in the data set with Escherichia coli [4]; in data set [5]; in the data set on Staphylococcus aureus [6]; with Pseudomonas aeruginosa [10]) was greater than 100 µg/mL each time. Moreover, the inhibition at 100 µg/mL with Pseudomonas aeruginosa [11] and with Escherichia coli [8] was less than 15% throughout.
Take `Br.Cn1cc(-c2nn3cc(-c4ccc(C(F)(F)F)cc4)nc3s2)c2cc(Br)ccc21`: the MIC (in the data set with Staphylococcus aureus [3]; in the data set with Escherichia coli [4]; in data set [5]; in the data set on Staphylococcus aureus [6]; with Pseudomonas aeruginosa [10]) was greater than 100 µg/mL each time.
For `Cn1cc(-c2nn3cc(-c4ccc(C(F)(F)F)cc4)nc3s2)c2cc(Cl)ccc21`, the MIC (in the data set on Staphylococcus aureus [3]; in the data set on Escherichia coli [4]; in [5]; in the data set on Staphylococcus aureus [6]; with Pseudomonas aeruginosa [10]) was greater than 100 µg/mL each time.
As to `Br.COc1ccc(OC)c(-c2cn3nc(-c4cn(C)c5ccccc45)sc3n2)c1`, the MBIC50 in data set [1] was 25 µM; with Staphylococcus aureus [2], 24.3 µM; with Staphylococcus aureus [9] it was 3.6 µM. Further, the inhibition entry (in data set [1]; with Staphylococcus aureus [2]; in the data set with Staphylococcus aureus [9]) was “Dose-dependent effect” in each case. The MIC (in the data set with Staphylococcus aureus [3]; with Escherichia coli [4]; in data set [5]; with Staphylococcus aureus [6]; in the data set on Pseudomonas aeruginosa [10]) was greater than 100 µg/mL each time. In the data set on Escherichia coli [8], the inhibition at 100 µg/mL was less than 15%.
For `Br.COc1cccc(-c2cn3nc(-c4cn(C)c5ccc(Br)cc45)sc3n2)c1`, the MBIC50 in data set [1] came to 63.8 µM; with Staphylococcus aureus [2] it was 16 µM; in the data set with Pseudomonas aeruginosa [7], 26.3 µM; in the data set on Staphylococcus aureus [9], 12.4 µM. The inhibition entry (in data set [1]; with Staphylococcus aureus [2]; with Pseudomonas aeruginosa [7]; in the data set with Staphylococcus aureus [9]) was “Dose-dependent effect” throughout. The MIC (in the data set on Staphylococcus aureus [3]; in the data set with Escherichia coli [4]; in [5]; in the data set with Staphylococcus aureus [6]; in the data set on Pseudomonas aeruginosa [10]) was greater than 100 µg/mL in each case. Also, in the data set with Escherichia coli [8], the inhibition at 100 µg/mL was less than 15%.
`Br.COc1cccc(-c2cn3nc(-c4c[nH]c5ccc(Cl)cc45)sc3n2)c1`: the MBIC50 came out at 32.7 µM in [1], 31.6 µM in the data set with Staphylococcus aureus [2], 29 µM with Pseudomonas aeruginosa [7] and 15.1 µM with Staphylococcus aureus [9]. Also, the inhibition result (in data set [1]; with Staphylococcus aureus [2]; with Pseudomonas aeruginosa [7]; with Staphylococcus aureus [9]) was “Dose-dependent effect” in each case. Also, the MIC (in the data set on Staphylococcus aureus [3]; in the data set with Escherichia coli [4]; in [5]; in the data set on Staphylococcus aureus [6]; in the data set on Pseudomonas aeruginosa [10]) was greater than 100 µg/mL each time. Moreover, the inhibition at 100 µg/mL with Escherichia coli [8] was less than 15%.
